Source: ChEMBL document CHEMBL5321201, “Investigation of morpholine isosters for the development of a potent, selective and metabolically stable mTOR kinase inhibitor” (Eur J Med Chem, 2023)

What was measured:
[1] = AUC (0 to 8 hrs) in Sprague-Dawley rat brain at 5 mg/kg, po administered as single dose and measured after 8 hrs by LC-MS analysis; format: ADME, organism-based; set-up: time 8 hrs, dose 5 mg/kg, route po; details: in vivo
In short: (§1)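 Male Sprague Dawley rats given a single oral dose of 5 mg/kg (5 mL/kg) in 20% Captisol, pH adjusted to 3. Three rats per time point (30 min, 2, 4, 8 h); heart-puncture blood into lithium-heparin, plasma separated, brain collected. Samples precipitated with acetonitrile containing diazepam internal standard, then LC-MS quantification.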

[2] = Metabolic stability in CD-1 mouse hepatocytes assessed as parent compound remaining at 5 uM measured after 3 hrs by LC-MS analysis; format: ADME, cell-based, Hepatocyte; details: read-out: Stability
In short: (§2)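 Cryopreserved hepatocytes from the listed species, in suspension at 200,000 cells/well in Williams Medium E with 2 mM L-glutamine and 25 mM HEPES. Compound final 5 µM in 0.5% DMSO, sampled at 0, 15, 60, 90 and 180 min. ACN precipitation, LC-MS. Hepatocyte-free medium served as negative control and 7-ethoxycoumarin as reference; duplicates.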

[3] = AUC (0 to 8 hrs) in Sprague-Dawley rat plasma at 5 mg/kg, po administered as single dose and measured after 8 hrs by LC-MS analysis; format: ADME, organism-based; set-up: dose 5 mg/kg, time 8 hrs, route po; in short: as §1
[4] = Metabolic stability in CD-1 mouse hepatocytes assessed as half life at 5 microM incubated upto 180 mins by LC/MS analysis; format: ADME, cell-based, Hepatocyte; in short: as §2
CYP1A1 = molecular target: T1, CYP1A1 (Homo sapiens, UniProt P04798); assay: Stability of compound assessed as recombinant human CYP1A1-mediated drug metabolism by measuring compound remaining at 1 uM incubated for 60 mins by LC-MS analysis; format: ADME; details: read-out: Stability
T1 sequence (P04798 whole entry): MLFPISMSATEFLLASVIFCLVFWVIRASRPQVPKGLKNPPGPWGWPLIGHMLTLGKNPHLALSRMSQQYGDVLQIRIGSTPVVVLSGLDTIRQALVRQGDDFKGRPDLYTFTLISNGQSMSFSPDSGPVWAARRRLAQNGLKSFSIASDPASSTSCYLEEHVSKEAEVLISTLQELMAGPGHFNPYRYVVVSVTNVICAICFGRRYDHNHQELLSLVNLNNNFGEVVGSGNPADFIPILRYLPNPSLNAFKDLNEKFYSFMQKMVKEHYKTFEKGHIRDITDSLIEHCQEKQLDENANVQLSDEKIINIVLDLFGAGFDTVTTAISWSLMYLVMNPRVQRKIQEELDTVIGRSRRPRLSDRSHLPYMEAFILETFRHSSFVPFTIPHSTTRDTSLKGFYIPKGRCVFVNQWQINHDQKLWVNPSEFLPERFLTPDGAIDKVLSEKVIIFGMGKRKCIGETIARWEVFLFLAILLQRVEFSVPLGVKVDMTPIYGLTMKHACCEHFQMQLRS
In short: (§3)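 Recombinant human CYP1A1 or CYP1A2 Supersomes at 25 pmol/mL, with compound at 1 µM (0.25% DMSO) and an NADP+-regenerating cofactor mix, at 37 °C. Reactions stopped with ACN plus internal standard at 0 and 60 min. Controls: melatonin for CYP1A1 and phenacetin for CYP1A2, plus no-cofactor negatives. Duplicates.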

[5] = Metabolic stability in Beagle dog hepatocytes assessed as half life at 5 microM incubated upto 180 mins by LC/MS analysis; format: ADME, cell-based, Canis lupus familiaris, Hepatocyte; in short: as §2
[6] = molecular target: T2, Serine/threonine-protein kinase mTOR (Homo sapiens, UniProt P42345); assay: Binding affinity to DNA-tagged mTOR (unknown origin) assessed as dissociation constant by quantitative PCR analysis
In short: (§4)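 Competition binding: DNA-tagged kinases on immobilized ligand competed with an 11-point 3-fold dilution starting at 30 µM. Bound kinase quantified by qPCR of DNA tags. Kd fitted with the Hill equation (slope −1); duplicate experiments, mean reported.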

[7] = Toxicity in Sprague-Dawley rat assessed as increase in glucose concentration at 5 mg/kg, po measured upto 8 hrs by glucose colorimetric assay; format: organism-based; details: in vivo
In short: (§5)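 Male SD rats dosed orally at 5 mg/kg in 20% Captisol, with vehicle controls. Plasma was taken by heart puncture at 30 min, 2, 4 and 8 h, three rats per point. Insulin was measured by rat/mouse insulin ELISA and glucose by colorimetric assay.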

[8] = Metabolic stability in human hepatocytes assessed as parent compound remaining at 5 uM measured after 3 hrs by LC-MS analysis; format: ADME, cell-based, Hepatocyte; details: read-out: Stability; in short: as §2
cells [9] = details: Homo sapiens, SK-OV-3, 1 h
cells [10] = details: Homo sapiens, Karpas-1718, 72 h
[11] = molecular target: Phosphatidylinositol 3-kinase catalytic subunit type 3 (Homo sapiens, UniProt Q8NEB9); assay: Binding affinity to DNA-tagged VPS34 (unknown origin) assessed as dissociation constant by quantitative PCR analysis; in short: as §4
[12] = Metabolic stability in Sprague-Dawley rat hepatocytes assessed as intrinsic clearance measured per million cells at 5 microM incubated upto 180 mins by LC/MS analysis; format: ADME, cell-based, Hepatocyte; details: read-out: CLH; in short: as §2
[13] = molecular target: Phosphatidylinositol 4,5-bisphosphate 3-kinase catalytic subunit gamma isoform (Homo sapiens, UniProt P48736); assay: Binding affinity to DNA-tagged P13kgamma (unknown origin) assessed as dissociation constant by quantitative PCR analysis; in short: as §4
VL51 = assay: cells; details: Homo sapiens, VL51, 72 h
[14] = Metabolic stability in Sprague-Dawley rat hepatocytes assessed as half life at 5 microM incubated upto 180 mins by LC/MS analysis; format: ADME, cell-based, Hepatocyte; in short: as §2
[15] = Toxicity in Sprague-Dawley rat assessed as increase in insulin concentration at 5 mg/kg, po measured upto 8 hrs by ELISA; format: organism-based; details: in vivo; in short: as §5
[16] = Metabolic stability in Sprague-Dawley rat hepatocytes assessed as parent compound remaining at 5 uM measured after 3 hrs by LC-MS analysis; format: ADME, cell-based, Hepatocyte; details: read-out: Stability; in short: as §2
[17] = molecular target: T3, Phosphatidylinositol 4,5-bisphosphate 3-kinase catalytic subunit alpha isoform (Homo sapiens, UniProt P42336); assay: Displacement of Alexa fluor 647-labeled kinase tracer 314 from recombinant N-terminal (His)6-tagged p110alpha (unknown origin) assessed as inhibition constant by TR-FRET based Lanthascreen kinase activity assay
[18] = molecular target: T3, Phosphatidylinositol 4,5-bisphosphate 3-kinase catalytic subunit alpha isoform; assay: Binding affinity to DNA-tagged P13kalpha (unknown origin) assessed as dissociation constant by quantitative PCR analysis; in short: as §4
cells [19] = details: Homo sapiens, SK-OV-3, 1 h; remark: listed apart in the source
[20] = Metabolic stability in CD-1 mouse hepatocytes assessed as intrinsic clearance measured per million cells at 5 microM incubated upto 180 mins by LC/MS analysis; format: ADME, cell-based, Hepatocyte; details: read-out: CLH; in short: as §2
[21] = Metabolic stability in human hepatocytes assessed as intrinsic clearance measured per million cells at 5 microM incubated upto 180 mins by LC/MS analysis; format: ADME, cell-based, Hepatocyte; details: read-out: CLH; in short: as §2
[22] = molecular target: T4, Phosphatidylinositol 4,5-bisphosphate 3-kinase catalytic subunit delta isoform (Homo sapiens, UniProt O00329); assay: Binding affinity to DNA-tagged P13kdelta (unknown origin) assessed as dissociation constant by quantitative PCR analysis; in short: as §4
T4 sequence (O00329 whole entry): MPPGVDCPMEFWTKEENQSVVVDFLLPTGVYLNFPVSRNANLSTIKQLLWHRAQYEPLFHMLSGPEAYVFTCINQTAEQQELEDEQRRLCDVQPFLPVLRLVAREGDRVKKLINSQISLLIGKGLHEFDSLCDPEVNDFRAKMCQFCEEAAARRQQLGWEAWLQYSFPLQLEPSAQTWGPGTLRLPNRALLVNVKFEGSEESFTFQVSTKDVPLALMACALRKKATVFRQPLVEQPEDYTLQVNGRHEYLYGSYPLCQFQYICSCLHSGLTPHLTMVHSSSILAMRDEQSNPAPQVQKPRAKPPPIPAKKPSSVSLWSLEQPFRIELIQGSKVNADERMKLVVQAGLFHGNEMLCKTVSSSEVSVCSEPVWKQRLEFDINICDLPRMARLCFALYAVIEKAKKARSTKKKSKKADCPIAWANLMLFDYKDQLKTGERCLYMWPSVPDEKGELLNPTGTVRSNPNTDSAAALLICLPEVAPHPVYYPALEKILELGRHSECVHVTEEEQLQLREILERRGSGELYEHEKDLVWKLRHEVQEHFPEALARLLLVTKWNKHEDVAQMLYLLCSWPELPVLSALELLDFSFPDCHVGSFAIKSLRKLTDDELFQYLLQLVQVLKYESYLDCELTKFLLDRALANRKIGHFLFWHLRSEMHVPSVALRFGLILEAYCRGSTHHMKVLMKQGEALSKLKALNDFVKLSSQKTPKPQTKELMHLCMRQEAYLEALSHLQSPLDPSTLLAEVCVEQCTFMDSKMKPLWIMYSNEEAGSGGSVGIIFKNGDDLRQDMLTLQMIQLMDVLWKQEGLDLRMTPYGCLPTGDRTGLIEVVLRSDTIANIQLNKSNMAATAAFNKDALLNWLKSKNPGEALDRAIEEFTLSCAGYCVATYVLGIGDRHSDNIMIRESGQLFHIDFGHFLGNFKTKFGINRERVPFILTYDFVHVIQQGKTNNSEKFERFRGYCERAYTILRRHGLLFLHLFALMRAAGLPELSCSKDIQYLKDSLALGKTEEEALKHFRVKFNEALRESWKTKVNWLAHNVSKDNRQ

[23] = Metabolic stability in Beagle dog hepatocytes assessed as intrinsic clearance measured per million cells at 5 microM incubated upto 180 mins by LC/MS analysis; format: ADME, cell-based, Canis lupus familiaris, Hepatocyte; details: read-out: CLH; in short: as §2
[24] = Metabolic stability in Beagle dog hepatocytes assessed as parent compound remaining at 5 uM measured after 3 hrs by LC-MS analysis; format: ADME, cell-based, Canis lupus familiaris, Hepatocyte; details: read-out: Stability; in short: as §2
CYP1A2 = molecular target: T5, CYP1A2 (Homo sapiens, UniProt P05177); assay: Stability of compound assessed as recombinant human CYP1A2-mediated drug metabolism by measuring compound remaining at 1 uM incubated for 60 mins by LC-MS analysis; format: ADME; details: read-out: Stability; in short: as §3
T5 sequence (P05177 whole entry): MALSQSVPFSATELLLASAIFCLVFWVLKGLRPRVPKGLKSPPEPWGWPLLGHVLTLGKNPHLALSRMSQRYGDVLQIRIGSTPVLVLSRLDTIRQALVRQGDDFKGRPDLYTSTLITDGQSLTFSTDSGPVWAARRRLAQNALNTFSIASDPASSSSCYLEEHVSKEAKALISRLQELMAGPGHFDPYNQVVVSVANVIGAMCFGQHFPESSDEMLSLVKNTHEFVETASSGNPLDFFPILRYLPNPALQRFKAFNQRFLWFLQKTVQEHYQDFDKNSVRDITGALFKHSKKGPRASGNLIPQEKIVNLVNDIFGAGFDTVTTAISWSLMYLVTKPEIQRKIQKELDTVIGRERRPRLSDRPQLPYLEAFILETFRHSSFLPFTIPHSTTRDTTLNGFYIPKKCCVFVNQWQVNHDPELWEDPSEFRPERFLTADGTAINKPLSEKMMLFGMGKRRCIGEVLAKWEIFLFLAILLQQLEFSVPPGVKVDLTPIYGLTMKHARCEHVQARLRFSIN

cells [25] = details: Homo sapiens, SSK41, 72 h
[26] = molecular target: T2, Serine/threonine-protein kinase mTOR; assay: Displacement of Alexa fluor 647-labeled kinase tracer 314 from N-terminal GST-fused truncated recombinant human mTOR (1360 to 2549 residues) assessed as inhibition constant by TR-FRET based Lanthascreen kinase activity assay
[27] = molecular target: Phosphatidylinositol 4-kinase beta (Homo sapiens, UniProt Q9UBF8); assay: Binding affinity to DNA-tagged P14kbeta (unknown origin) assessed as dissociation constant by quantitative PCR analysis; in short: as §4
[28] = molecular target: Phosphatidylinositol 4,5-bisphosphate 3-kinase catalytic subunit beta isoform (Homo sapiens, UniProt P42338); assay: Binding affinity to DNA-tagged P13kbeta (unknown origin) assessed as dissociation constant by quantitative PCR analysis; in short: as §4
[29] = Metabolic stability in human hepatocytes assessed as half life at 5 microM incubated upto 180 mins by LC/MS analysis; format: ADME, cell-based, Hepatocyte; in short: as §2

T3 sequence (P42336 whole entry, canonical isoform): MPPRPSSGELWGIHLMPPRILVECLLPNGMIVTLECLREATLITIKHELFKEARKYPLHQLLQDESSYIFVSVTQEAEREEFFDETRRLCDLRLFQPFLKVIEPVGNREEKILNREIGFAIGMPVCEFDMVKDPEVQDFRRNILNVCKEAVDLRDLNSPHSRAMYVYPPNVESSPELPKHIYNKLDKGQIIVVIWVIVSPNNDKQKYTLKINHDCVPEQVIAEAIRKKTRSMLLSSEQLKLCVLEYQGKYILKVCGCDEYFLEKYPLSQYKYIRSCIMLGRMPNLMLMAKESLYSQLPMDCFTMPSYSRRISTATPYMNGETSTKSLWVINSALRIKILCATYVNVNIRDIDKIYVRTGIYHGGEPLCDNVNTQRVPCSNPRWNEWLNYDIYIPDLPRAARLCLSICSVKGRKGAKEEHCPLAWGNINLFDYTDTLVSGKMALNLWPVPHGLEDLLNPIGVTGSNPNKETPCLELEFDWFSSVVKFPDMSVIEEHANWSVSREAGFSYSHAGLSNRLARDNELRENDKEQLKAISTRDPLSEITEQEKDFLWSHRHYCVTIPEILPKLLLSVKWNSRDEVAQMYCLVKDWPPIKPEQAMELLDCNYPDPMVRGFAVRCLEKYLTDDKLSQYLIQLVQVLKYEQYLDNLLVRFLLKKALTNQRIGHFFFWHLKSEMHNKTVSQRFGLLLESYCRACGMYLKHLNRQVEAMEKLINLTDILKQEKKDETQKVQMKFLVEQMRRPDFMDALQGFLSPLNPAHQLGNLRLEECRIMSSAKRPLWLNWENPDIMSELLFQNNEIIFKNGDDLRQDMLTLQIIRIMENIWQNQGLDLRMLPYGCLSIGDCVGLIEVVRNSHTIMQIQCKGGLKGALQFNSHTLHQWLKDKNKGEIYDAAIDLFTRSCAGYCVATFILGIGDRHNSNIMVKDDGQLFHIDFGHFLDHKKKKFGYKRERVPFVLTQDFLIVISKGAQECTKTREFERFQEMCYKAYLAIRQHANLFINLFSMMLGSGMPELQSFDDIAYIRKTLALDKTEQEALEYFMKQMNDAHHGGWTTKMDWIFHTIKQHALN
Phosphatidylinositol 4-kinase beta, sequence (Q9UBF8 whole entry, canonical isoform): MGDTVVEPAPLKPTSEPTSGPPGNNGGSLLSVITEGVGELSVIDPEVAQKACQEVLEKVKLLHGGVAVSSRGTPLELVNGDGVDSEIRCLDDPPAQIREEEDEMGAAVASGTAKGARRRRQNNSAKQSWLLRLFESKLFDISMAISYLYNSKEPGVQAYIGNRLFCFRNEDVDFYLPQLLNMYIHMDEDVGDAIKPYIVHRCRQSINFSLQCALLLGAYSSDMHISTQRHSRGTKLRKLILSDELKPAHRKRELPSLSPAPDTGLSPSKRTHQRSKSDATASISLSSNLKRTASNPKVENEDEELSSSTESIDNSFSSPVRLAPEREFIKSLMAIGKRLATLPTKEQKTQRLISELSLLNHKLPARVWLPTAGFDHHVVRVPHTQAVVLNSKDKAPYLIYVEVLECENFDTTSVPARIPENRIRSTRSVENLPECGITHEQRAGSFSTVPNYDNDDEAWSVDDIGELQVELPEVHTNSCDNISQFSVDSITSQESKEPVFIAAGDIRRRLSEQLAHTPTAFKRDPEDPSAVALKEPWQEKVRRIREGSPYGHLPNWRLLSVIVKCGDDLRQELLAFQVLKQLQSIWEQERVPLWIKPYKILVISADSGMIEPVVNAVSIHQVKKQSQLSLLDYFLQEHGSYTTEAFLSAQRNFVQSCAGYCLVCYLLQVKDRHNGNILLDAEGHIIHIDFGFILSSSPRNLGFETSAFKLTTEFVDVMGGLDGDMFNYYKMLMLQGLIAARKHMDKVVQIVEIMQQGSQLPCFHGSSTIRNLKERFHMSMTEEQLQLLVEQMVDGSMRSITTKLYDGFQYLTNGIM
Phosphatidylinositol 4,5-bisphosphate 3-kinase catalytic subunit gamma isoform, sequence (P48736 whole entry, canonical isoform): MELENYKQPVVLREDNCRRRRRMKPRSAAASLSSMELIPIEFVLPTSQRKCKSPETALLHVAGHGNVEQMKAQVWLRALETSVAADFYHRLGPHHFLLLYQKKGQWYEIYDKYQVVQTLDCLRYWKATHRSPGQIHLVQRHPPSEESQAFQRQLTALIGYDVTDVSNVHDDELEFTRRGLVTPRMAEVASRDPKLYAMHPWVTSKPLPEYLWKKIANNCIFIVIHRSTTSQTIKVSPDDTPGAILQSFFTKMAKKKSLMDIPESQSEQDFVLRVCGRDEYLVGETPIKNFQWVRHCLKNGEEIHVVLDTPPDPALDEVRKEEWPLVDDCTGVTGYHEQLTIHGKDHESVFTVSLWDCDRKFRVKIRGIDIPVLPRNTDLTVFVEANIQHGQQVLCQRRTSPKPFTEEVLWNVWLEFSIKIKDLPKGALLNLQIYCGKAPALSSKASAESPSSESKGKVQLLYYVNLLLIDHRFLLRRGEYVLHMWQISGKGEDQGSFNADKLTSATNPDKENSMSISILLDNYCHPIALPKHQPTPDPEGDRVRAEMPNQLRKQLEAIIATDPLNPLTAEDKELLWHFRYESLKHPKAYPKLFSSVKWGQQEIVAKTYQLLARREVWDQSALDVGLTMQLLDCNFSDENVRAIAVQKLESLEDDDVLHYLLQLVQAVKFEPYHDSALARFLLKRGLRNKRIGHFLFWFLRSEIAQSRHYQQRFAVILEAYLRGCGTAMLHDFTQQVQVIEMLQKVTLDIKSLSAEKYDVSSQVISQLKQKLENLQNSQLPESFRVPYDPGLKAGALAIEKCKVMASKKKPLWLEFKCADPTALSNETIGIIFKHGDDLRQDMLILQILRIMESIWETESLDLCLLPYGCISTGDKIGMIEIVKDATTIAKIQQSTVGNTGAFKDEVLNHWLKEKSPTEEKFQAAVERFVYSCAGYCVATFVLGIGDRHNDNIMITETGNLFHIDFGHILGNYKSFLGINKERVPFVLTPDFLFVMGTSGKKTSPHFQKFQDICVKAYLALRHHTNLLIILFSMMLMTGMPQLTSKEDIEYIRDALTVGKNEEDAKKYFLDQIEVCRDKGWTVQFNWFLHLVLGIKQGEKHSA
Phosphatidylinositol 3-kinase catalytic subunit type 3, sequence (Q8NEB9 whole entry): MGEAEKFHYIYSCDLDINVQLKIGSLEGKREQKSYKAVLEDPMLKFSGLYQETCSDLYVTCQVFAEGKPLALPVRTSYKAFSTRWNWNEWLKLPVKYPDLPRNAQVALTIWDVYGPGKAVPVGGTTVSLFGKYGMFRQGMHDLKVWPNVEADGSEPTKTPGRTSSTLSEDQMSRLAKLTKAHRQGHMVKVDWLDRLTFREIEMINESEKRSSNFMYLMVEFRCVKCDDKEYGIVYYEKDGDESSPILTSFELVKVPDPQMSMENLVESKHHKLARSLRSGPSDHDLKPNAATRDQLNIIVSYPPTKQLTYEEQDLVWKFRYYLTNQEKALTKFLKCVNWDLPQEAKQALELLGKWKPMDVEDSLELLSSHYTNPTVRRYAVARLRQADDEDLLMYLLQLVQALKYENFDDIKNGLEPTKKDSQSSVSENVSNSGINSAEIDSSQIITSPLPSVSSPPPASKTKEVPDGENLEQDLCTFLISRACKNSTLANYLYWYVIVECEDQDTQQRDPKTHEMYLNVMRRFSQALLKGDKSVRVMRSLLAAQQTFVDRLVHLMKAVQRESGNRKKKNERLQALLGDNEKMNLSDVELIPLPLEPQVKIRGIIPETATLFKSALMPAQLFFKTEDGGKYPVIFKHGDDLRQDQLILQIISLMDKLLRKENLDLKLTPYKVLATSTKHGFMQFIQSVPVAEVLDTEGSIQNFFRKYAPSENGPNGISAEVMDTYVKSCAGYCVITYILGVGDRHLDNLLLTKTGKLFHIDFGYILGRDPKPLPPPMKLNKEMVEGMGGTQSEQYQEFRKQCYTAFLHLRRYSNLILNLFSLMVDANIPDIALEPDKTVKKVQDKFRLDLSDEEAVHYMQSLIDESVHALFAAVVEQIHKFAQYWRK
Phosphatidylinositol 4,5-bisphosphate 3-kinase catalytic subunit beta isoform, sequence (P42338 whole entry, canonical isoform): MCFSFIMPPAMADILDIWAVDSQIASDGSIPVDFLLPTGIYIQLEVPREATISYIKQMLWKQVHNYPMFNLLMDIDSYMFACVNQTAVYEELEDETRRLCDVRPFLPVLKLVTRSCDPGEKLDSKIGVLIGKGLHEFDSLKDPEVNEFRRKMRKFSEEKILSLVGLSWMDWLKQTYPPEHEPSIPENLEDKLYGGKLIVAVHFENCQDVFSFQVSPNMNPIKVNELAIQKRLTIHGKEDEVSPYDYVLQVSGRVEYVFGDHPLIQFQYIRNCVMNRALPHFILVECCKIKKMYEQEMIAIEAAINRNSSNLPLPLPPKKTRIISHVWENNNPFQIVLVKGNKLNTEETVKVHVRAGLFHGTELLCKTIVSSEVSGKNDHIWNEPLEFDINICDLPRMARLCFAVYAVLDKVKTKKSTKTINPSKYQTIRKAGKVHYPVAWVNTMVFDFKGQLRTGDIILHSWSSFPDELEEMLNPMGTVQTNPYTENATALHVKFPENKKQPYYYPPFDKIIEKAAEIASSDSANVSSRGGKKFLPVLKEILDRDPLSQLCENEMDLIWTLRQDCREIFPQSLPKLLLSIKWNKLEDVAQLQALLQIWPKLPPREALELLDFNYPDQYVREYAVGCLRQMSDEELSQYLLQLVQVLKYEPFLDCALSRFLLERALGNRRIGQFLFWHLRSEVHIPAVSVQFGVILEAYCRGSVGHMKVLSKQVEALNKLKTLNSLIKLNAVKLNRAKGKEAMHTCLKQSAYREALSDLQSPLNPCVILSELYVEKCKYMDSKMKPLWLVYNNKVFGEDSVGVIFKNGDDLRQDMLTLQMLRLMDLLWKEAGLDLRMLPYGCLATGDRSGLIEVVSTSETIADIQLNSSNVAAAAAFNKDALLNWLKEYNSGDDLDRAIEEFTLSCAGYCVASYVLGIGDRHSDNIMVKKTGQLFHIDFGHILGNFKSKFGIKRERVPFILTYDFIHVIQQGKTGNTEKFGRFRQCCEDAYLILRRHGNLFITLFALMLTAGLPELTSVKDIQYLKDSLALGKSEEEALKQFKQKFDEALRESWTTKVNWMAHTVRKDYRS

Structure (SMILES) | half-life at 5 µM [4] | half-life at 5 µM [5] | IC50 (cells [9]) | IC50 (cells [10]) | hepatocyte CLint at 5 µM [12] | IC50 (VL51) | half-life at 5 µM [14] | Ki [17] | IC50 (cells [19]) | hepatocyte CLint at 5 µM [20] | hepatocyte CLint at 5 µM [21] | hepatocyte CLint at 5 µM [23] | IC50 (cells [25]) | Ki [26] | half-life at 5 µM [29] | also measured
Nc1cc(C(F)F)c(-c2nc(C3CCOCC3)nc(N3C4CCC3COC4)n2)cn1 | > 180 min | > 180 min | 85 nM | 118 nM | 2.99 µL/min/1e6 cells | 311 nM | > 180 min | 1140 nM | 171 nM | 2.11 µL/min/1e6 cells | 3.56 µL/min/1e6 cells | 0.42 µL/min/1e6 cells | 369 nM | 22 nM | > 180 min | AUC [1]: 2659 ng·h/g; remaining at 3 h, 5 µM [2]: 74.5%; AUC(0-t) at 8 h [3]: 3760 ng·h/mL; remaining at 1 h, 1 µM (CYP1A1): 53.3%; Kd [6]: 5 nM; Activity [7]: Non-Toxic; remaining at 3 h, 5 µM [8]: 59.9%; Kd [11]: 6100 nM; Kd [13]: 5600 nM; Activity [15]: Non-Toxic; remaining at 3 h, 5 µM [16]: 62.4%; Kd [18]: 420 nM; Kd [22]: 15500 nM; remaining at 3 h, 5 µM [24]: 92.9%; remaining at 1 h, 1 µM (CYP1A2): 84.2%; Kd [27]: > 30000 nM; Kd [28]: 6450 nM
Nc1cc(C(F)F)c(-c2nc(C3=CCOCC3)nc(N3C4CCC3COC4)n2)cn1 |  |  | 94 nM | 354 nM |  | 150 nM |  | 125 nM | 199 nM |  |  |  | 195 nM | 16 nM |  | 
CCOc1ccc2ccc(=O)oc2c1 | 17 min | 18 min |  |  | 18 µL/min/1e6 cells |  | 47 min |  |  | 50 µL/min/1e6 cells | 22 µL/min/1e6 cells | 45 µL/min/1e6 cells |  |  | 39 min | 
